# Data as given in ChEMBL document CHEMBL1138602, “Discovery of sodium 6-[(5-chloro-2-{[(4-chloro-2-fluorophenyl)methyl]oxy}phenyl)methyl]-2-pyridinecarboxylate (GSK269984A) an EP(1) receptor antagonist for the treatment of inflammatory pain” (Bioorg Med Chem Lett, 2009).
# Key:
# [1] = target: T1, Prostaglandin E2 receptor EP1 subtype (Homo sapiens, UniProt P34995); assay: Displacement of [3H]PGE2 from human EP1 receptor expressed in CHO cells; format: cell-based
# T1 sequence (P34995 whole entry): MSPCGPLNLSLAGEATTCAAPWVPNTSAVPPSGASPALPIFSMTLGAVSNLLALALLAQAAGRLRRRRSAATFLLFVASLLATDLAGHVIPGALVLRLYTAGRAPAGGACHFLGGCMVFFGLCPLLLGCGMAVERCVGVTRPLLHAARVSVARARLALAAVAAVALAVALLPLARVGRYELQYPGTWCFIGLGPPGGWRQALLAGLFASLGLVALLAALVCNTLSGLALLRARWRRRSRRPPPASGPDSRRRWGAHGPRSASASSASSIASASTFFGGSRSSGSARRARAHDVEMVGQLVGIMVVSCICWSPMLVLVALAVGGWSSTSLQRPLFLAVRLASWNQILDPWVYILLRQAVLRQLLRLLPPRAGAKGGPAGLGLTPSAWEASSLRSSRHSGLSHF
# Method in brief: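 Radioligand binding with [3H]-PGE2 in CHO cells overexpressing human EP1 receptor. Values are the mean of at least three experiments with standard deviations.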
# Rattus norvegicus [2] = assay: […] activity against complete Freund's adjuvant-induced inflammatory pain in rat assessed as reversal of hypersensitivity at 10 mg/kg, po administered 23 hrs post-adjuvant challenge measured after 1 hr; format: functional
# Method in brief: (§1)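 Rats given adjuvant by intraplantar injection; oral dosing at 1, 3 and 10 mg/kg 23 h later. Hypersensitivity assessed by weight-bearing 1 h post-dose. ED50 derived across doses.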
# Brain = assay: (§2) Drug level in brain of complete Freund's adjuvant-induced rat inflammatory pain model at 10 mg/kg, po administered after 23 hrs of adjuvant challenge measured after 1 hr; format: ADME, organism-based; set-up: dose 10 mg/kg, route oral; conditions: in vivo, 1 h
# Method in brief: (§3)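 CFA rat study: oral doses of 1, 3 or 10 mg/kg given 23 h after intraplantar adjuvant, samples 1 h post-dose. Blood values are the mean from seven animals. Brain values are the mean from three animals.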
# [3] = Lipophilicity, log D at pH 7.4; format: physicochemical; conditions: buffer
# Cytochrome P450 1A2 = target: T2, Cytochrome P450 1A2 (Homo sapiens, UniProt P05177); assay: Inhibition of human CYP1A2; format: ADME
# T2 sequence (P05177 whole entry): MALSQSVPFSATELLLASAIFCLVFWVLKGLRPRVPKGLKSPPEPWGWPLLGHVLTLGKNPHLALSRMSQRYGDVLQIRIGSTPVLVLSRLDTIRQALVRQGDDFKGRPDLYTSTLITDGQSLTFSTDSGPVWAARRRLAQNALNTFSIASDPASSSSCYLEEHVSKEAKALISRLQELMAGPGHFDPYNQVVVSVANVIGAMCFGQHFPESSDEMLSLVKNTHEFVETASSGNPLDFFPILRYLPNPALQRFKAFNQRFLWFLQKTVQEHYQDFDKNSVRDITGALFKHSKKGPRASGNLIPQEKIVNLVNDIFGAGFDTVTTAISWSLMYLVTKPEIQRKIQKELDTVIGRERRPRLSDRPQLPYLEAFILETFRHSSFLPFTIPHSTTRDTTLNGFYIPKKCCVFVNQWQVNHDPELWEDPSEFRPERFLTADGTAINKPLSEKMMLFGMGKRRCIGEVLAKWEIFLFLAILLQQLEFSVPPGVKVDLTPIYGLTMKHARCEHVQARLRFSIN
# Method in brief: (§4)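 Inhibition of metabolism of fluorometric substrates (Cypex protocol); IC50 values are the mean of three experiments ± standard deviation.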
# [4] = Drug level in brain of complete Freund's adjuvant-induced rat inflammatory pain model at 1 mg/kg, po administered after 23 hrs of adjuvant challenge measured after 1 hr; format: ADME, organism-based; set-up: dose 1 mg/kg, route oral; conditions: read-out: Drug uptake; method in brief: as §3
# [5] = as §2; format: ADME, organism-based; set-up: dose 10 mg/kg, route oral; conditions: brain, read-out: Drug uptake; method in brief: as §3
# [6] = Drug level in blood of complete Freund's adjuvant-induced rat inflammatory pain model at 1 mg/kg, po administered after 23 hrs of adjuvant challenge measured after 1 hr; format: ADME, organism-based; set-up: dose 1 mg/kg, route oral; conditions: read-out: Drug uptake; method in brief: as §3
# Cytochrome P450 2C19 = Cytochrome P450 2C19 (Homo sapiens, UniProt P33261); assay: Inhibition of human CYP2C19; format: ADME; method in brief: as §4
# [7] = target: T1, Prostaglandin E2 receptor EP1 subtype; assay: Antagonist activity at human recombinant EP1 receptor expressed in CHO cells assessed as inhibition of PGE2-mediated intracellular calcium mobilization by FLIPR method; format: functional, cell-based
# Method in brief: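 CHO cells recombinantly overexpressing human EP1 receptor; antagonism measured as block of PGE2-mediated intracellular Ca2+ mobilization. Values are the mean of at least three experiments with standard deviations.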
# Cytochrome P450 2D6 = Cytochrome P450 2D6 (Homo sapiens, UniProt P10635); assay: Inhibition of human CYP2D6; format: ADME; method in brief: as §4
# Cytochrome P450 3A4 [8] = target: T3, Cytochrome P450 3A4 (Homo sapiens, UniProt P08684); assay: Inhibition of human CYP3A4 using PPR substrate; format: ADME
# [9] = Ratio of drug level in brain to blood in complete Freund's adjuvant-induced rat inflammatory pain model at 10 mg/kg, po administered after 23 hrs of adjuvant challenge measured after 1 hr; format: ADME, organism-based; set-up: dose 10 mg/kg, route oral; conditions: brain and blood
# Method in brief: (§5)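 Rat CFA inflammatory pain model: oral dosing at 1, 3 or 10 mg/kg 23 h after intraplantar adjuvant; blood and brain sampled 1 h post-dose from the same animal; Br:Bl ratio is the mean from three animals.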
# [10] = Ratio of drug level in brain to blood in complete Freund's adjuvant-induced rat inflammatory pain model at 1 mg/kg, po administered after 23 hrs of adjuvant challenge measured after 1 hr; format: ADME, organism-based; set-up: dose 1 mg/kg, route oral; conditions: brain and blood; method in brief: as §5
# Cytochrome P450 2C9 = Cytochrome P450 2C9 (Homo sapiens, UniProt P11712); assay: Inhibition of human CYP2C9; format: ADME; method in brief: as §4
# Rattus norvegicus [11] = assay: […] activity against complete Freund's adjuvant induced inflammatory pain in po dosed rat assessed as reversal of hypersensitivity post-adjuvant challenge after 1 hr; format: functional; method in brief: as §1
# [12] = Drug level in brain of complete Freund's adjuvant-induced rat inflammatory pain model at 3 mg/kg, po administered after 23 hrs of adjuvant challenge measured after 1 hr; format: ADME, organism-based; set-up: dose 3 mg/kg, route oral; conditions: read-out: Drug uptake; method in brief: as §3
# [13] = Ratio of drug level in brain to blood in complete Freund's adjuvant-induced rat inflammatory pain model at 3 mg/kg, po administered after 23 hrs of adjuvant challenge measured after 1 hr; format: ADME, organism-based; set-up: dose 3 mg/kg, route oral; conditions: brain and blood; method in brief: as §5
# Cytochrome P450 3A4 [14] = target: T3, Cytochrome P450 3A4; assay: Inhibition of human CYP3A4 using DEF substrate; format: ADME
# [15] = Drug level in blood of complete Freund's adjuvant-induced rat inflammatory pain model at 10 mg/kg, po administered after 23 hrs of adjuvant challenge measured after 1 hr; format: ADME, organism-based; set-up: dose 10 mg/kg, route oral; conditions: read-out: Drug uptake; method in brief: as §3
# [16] = Drug level in blood of complete Freund's adjuvant-induced rat inflammatory pain model at 3 mg/kg, po administered after 23 hrs of adjuvant challenge measured after 1 hr; format: ADME, organism-based; set-up: dose 3 mg/kg, route oral; conditions: read-out: Drug uptake; method in brief: as §3
# [17] = Metabolic stability in rat liver microsomes assessed as compound turnover after 30 mins; format: ADME, Microsome; conditions: read-out: Stability
# [18] = Metabolic stability in human liver microsomes assessed as compound turnover after 30 mins; format: ADME, Microsome; conditions: read-out: Stability
# [19] = Selectivity for human recombinant EP1 receptor over DP1
# Sequence of Cytochrome P450 2D6 (P10635 whole entry): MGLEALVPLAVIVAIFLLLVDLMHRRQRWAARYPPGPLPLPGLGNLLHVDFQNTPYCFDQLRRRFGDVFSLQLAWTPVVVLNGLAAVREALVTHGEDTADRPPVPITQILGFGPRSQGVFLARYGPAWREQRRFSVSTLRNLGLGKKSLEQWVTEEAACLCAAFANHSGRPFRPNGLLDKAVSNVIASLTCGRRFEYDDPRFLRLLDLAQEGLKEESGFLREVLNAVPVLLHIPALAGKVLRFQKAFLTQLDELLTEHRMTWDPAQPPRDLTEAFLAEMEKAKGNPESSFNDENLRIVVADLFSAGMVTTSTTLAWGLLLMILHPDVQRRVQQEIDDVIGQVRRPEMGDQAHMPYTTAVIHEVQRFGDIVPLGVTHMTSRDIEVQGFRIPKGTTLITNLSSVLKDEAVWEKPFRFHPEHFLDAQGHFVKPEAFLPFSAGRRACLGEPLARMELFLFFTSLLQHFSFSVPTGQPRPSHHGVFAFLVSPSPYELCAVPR
# T3 sequence (P08684 whole entry): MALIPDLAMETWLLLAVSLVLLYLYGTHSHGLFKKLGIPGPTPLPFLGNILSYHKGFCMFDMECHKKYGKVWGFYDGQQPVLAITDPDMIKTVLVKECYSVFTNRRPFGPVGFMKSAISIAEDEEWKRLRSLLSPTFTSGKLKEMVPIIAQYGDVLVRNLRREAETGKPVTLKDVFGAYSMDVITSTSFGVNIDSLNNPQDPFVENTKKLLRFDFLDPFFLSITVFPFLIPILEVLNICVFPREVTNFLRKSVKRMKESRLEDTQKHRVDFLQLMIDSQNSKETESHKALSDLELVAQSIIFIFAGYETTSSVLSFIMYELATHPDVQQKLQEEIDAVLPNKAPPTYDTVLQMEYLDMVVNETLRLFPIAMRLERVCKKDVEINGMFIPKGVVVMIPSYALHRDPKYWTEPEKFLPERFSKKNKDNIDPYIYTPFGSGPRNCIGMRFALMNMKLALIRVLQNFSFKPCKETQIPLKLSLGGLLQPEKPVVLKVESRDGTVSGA
# Sequence of Cytochrome P450 2C19 (P33261 whole entry): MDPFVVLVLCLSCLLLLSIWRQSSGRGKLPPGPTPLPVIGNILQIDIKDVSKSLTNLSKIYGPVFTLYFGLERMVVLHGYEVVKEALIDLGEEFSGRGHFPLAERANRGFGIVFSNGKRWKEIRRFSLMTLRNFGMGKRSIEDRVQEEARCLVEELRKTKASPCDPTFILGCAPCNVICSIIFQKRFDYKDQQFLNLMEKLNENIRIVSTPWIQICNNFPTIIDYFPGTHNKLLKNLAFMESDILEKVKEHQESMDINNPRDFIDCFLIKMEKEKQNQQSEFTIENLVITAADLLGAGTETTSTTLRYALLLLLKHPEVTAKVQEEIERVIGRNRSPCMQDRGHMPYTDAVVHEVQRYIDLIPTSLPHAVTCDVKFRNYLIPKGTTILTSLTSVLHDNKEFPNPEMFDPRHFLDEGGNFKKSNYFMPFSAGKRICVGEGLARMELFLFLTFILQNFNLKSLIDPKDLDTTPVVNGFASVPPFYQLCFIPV
# Sequence of Cytochrome P450 2C9 (P11712 whole entry): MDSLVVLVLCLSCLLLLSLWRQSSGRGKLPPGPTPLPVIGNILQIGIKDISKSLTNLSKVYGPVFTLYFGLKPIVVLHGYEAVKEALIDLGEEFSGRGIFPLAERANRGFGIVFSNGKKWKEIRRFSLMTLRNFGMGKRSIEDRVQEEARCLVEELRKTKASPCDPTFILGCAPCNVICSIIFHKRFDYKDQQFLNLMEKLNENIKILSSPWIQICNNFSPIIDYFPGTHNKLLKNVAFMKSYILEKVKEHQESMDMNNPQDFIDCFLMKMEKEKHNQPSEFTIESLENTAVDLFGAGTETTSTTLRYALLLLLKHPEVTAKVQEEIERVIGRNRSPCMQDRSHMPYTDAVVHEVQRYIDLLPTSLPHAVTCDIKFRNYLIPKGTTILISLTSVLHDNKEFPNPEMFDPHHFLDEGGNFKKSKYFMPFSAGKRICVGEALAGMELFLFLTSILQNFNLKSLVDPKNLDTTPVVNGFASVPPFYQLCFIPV
structure (smiles),measurement,setting,value
O=C(O)c1cccc(Cc2cc(Cl)ccc2OCC2CCCCC2)n1,IC50,[1],100 nM
O=C(O)c1cccc(Cc2cc(Cl)ccc2OCc2ccc(Cl)cc2)n1,IC50,[1],39.8 nM
Cc1cc(C(=O)[O-])nn1Cc1cc(Br)ccc1OCc1ccc(Cl)cc1Cl.[Na+],Activity,Rattus norvegicus [2],70%
same,Ratio,Brain,< 0.05
same,IC50,[1],0.129 nM
O=C(O)c1cccc(Cc2cc(Cl)ccc2OCc2ccccc2F)n1,IC50,[1],79.4 nM
O=C(O)c1cccc(Cc2cc(Cl)ccc2OCc2ccc(F)cc2F)n1,IC50,[1],25.1 nM
O=C([O-])c1cccc(Cc2cc(Cl)ccc2OCc2ccc(F)cc2Cl)n1.[Na+],logD,[3],2
same,IC50,Cytochrome P450 1A2,61000 nM
same,concentration at 1 h,[4],93 nM
same,concentration at 1 h,[5],1120 nM
same,concentration at 1 h,[6],346 nM
same,IC50,Cytochrome P450 2C19,28000 nM
same,Ki,[7],100 nM
same,IC50,Cytochrome P450 2D6,> 100000 nM
same,IC50,Cytochrome P450 3A4 [8],> 100000 nM
same,IC50,[1],12.6 nM
same,Kp at 1 h,[9],0.31
same,Kp at 1 h,[10],0.31
same,IC50,Cytochrome P450 2C9,15000 nM
same,ED50,Rattus norvegicus [11],5.6 mg/kg
same,concentration at 1 h,[12],256 nM
same,Kp at 1 h,[13],0.3
same,IC50,Cytochrome P450 3A4 [14],35000 nM
same,concentration at 1 h,[15],3010 nM
same,concentration at 1 h,[16],836 nM
O=C(O)c1cccc(Cc2cc(Cl)ccc2OCc2c(F)cc(F)cc2F)n1,IC50,[1],79.4 nM
O=C(O)c1cccc(Cc2cc(Cl)ccc2OCc2ccc(F)cc2)n1,IC50,[1],100 nM
O=C(O)c1cccc(Cc2cc(Cl)ccc2OCC2CC2)n1,IC50,[1],200 nM
O=C(O)c1cccc(Cc2cc(Cl)ccc2OCc2ccc(Cl)cc2Cl)n1,metabolised at 0.5 h,[17],< 15%
same,logD,[3],2.6
same,IC50,Cytochrome P450 1A2,32000 nM
same,metabolised at 0.5 h,[18],< 15%
same,IC50,Cytochrome P450 2C19,> 50000 nM
same,Ki,[7],25.1 nM
same,IC50,Cytochrome P450 2D6,> 50000 nM
same,IC50,[1],10 nM
same,IC50,Cytochrome P450 2C9,4800 nM
O=C(O)c1cccc(C2=C(c3cc(Cl)ccc3OCc3ccc(F)cc3F)CCC2)n1,fold change (FC),[19],> 400
O=C(O)c1cccc(Cc2cc(Cl)ccc2OCc2ccccc2Cl)n1,IC50,[1],39.8 nM
O=C(O)c1cccc(Cc2cc(Cl)ccc2OCC2CCCC2)n1,IC50,[1],31.6 nM
